15 compounds from ChEMBL document CHEMBL3352099, “Anti-osteoporotic and antioxidant activities of chemical constituents of the aerial parts of Ducrosia ismaelis” (Bioorg Med Chem Lett, 2014) can be followed below.

The structures appear in SMILES notation.

Series [1] is described as follows: Antioxidant activity assessed as AAPH-induced peroxyl radical scavenging activity by oxygen radical absorbance assay. The series is classed as physicochemical. The method, boiled down: (§1)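 Peroxyl radical scavenging measured by ORAC, a hydrogen atom transfer assay. Compounds tested at 1-10 µM. Values expressed as µM Trolox equivalents (TE).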
Series [2] has as its system RAW264.7. Description: Antiosteoporotic activity in mouse RAW264.7 cells assessed as inhibition of RANKL-induced osteoclast formation after 5 days by TRAP assay relative to untreated control. The series is classed as functional, cell-based. The method, boiled down: (§2)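 RAW 264.7 pre-osteoclast cells induced to form osteoclasts with RANKL. Compounds tested at concentrations up to 10 µM. TRAP activity is expressed as percent of the untreated control, as mean ± SD with n = 3. The untreated control (C) and the RANKL-treated control (TC) are both included.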

The subject of series [3] is RAW264.7. Description: Antiosteoporotic activity in mouse RAW264.7 cells assessed as inhibition of RANKL-induced osteoclast formation at 10 uM after 5 days by TRAP assay relative to untreated control. The series is classed as functional. Details: scale not given: the % may be the effect or the level left. The method, boiled down:
as §2

Series [4] is described as follows: Antioxidant activity assessed as reduction of Cu2+ to Cu+ at 10 uM by reduction assay relative to trolox. The series is classed as physicochemical. The method, boiled down:
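Single electron transfer reducing-capacity assay measuring reduction of Cu2+ ions. Compounds tested at up to 10.0 µM. Values expressed as µM Trolox equivalents, as mean ± SD of three measurements.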

Series [5] can be described thus: Antioxidant activity assessed as AAPH-induced peroxyl radical scavenging activity at 10 uM by oxygen radical absorbance assay relative to trolox. The series is classed as physicochemical. In outline:
as §1

Consider `CC1=CC(=O)CC(C)(C)[C@H]1CC[C@@H](C)O[C@@H]1O[C@H](CO)[C@@H](O)[C@H](O)[C@H]1O`, for which, in series [1], the Activity entry was “Dose-dependent effect”. On to `O=c1oc2cc(O)ccc2c2oc3cc(O)ccc3c12` [COUMESTROL], for which the Activity entry in series [1] is “Dose-dependent effect”.

`COc1cc([C@H]2OC[C@H]3[C@@H]2CO[C@@H]3c2cc(OC)c(O[C@@H]3O[C@H](CO)[C@@H](O)[C@H](O)[C@H]3O)c(OC)c2)cc(OC)c1O[C@@H]1O[C@H](CO)[C@@H](O)[C@H](O)[C@H]1O` [LIRIODENDRIN]: the results for the Activity result (in the series on RAW264.7 [2]; in the series with RAW264.7 [3]; in series [1]) were “Dose-dependent effect”, 106.05% and “Dose-dependent effect”, respectively.

For `COc1cc([C@H]2OC[C@H]3[C@@H]2CO[C@@H]3c2cc(OC)c(OC)c(OC)c2)cc(OC)c1O`, the Activity result in series [1] is “Dose-dependent effect”. The Ratio in series [4] turned out to be 23.44.

Consider `OC[C@H]1O[C@@H](Oc2ccc3c(c2)OC[C@@]2(O)c4ccc(O)cc4O[C@@H]32)[C@H](O)[C@@H](O)[C@@H]1O`, for which, in series [1], the Activity entry is given as “Dose-dependent effect”. Besides, the Ratio in series [5] is given as more than 20. Consider `O=c1c(-c2ccc(O[C@@H]3O[C@H](CO)[C@@H](O)[C@H](O)[C@H]3O)cc2)coc2cc(O)ccc12`, for which the values for the Activity entry (in the series on RAW264.7 [2]; in the series on RAW264.7 [3]; in series [1]) were “Dose-dependent effect”, 104.77% and “Dose-dependent effect”, respectively. The Ratio in series [5] is more than 20. For the compound `O=c1c(-c2ccc(O)cc2)coc2cc(O[C@@H]3O[C@H](CO)[C@@H](O)[C@H](O)[C@H]3O)cc(O)c12` [GENISTIN], the Activity entry in series [1] is “Dose-dependent effect”. For the same compound, in series [5], the Ratio amounted to 26.55. In the case of `COc1cc(/C=C/CO)ccc1O[C@@H]1O[C@H](CO)[C@@H](O)[C@H](O)[C@H]1O` [CONIFERIN], the Activity entry in series [1] is “Dose-dependent effect”. On to `C=CCc1ccc(O[C@@H]2O[C@H](CO)[C@@H](O)[C@H](O)[C@H]2O)c(OC)c1` [CITRUSIN C], for which the Activity entry in the series on RAW264.7 [2] is “Dose-dependent effect”; with RAW264.7 [3] it was 100.93%; in series [1], “Dose-dependent effect”. For the compound `COc1cc(O)c2c(=O)c(-c3ccc(O[C@@H]4O[C@H](CO)[C@@H](O)[C@H](O)[C@H]4O)cc3)coc2c1`, the Activity entry in series [1] is on record as “Dose-dependent effect”. Turning to `COC(=O)/C=C\c1ccc(O)c(CC=C(C)C)c1`, the Activity result is “Dose-dependent effect” in the series with RAW264.7 [2], 85.05% in the series on RAW264.7 [3] and “Dose-dependent effect” in series [1]. For `COc1cc([C@H]2OC[C@H]3[C@@H]2CO[C@@H]3c2ccc(O[C@@H]3O[C@H](CO)[C@@H](O)[C@H](O)[C@H]3O)c(OC)c2)ccc1O`, in series [1], the Activity entry is “Dose-dependent effect”. Consider `O=C(c1ccc(O)cc1O[C@@H]1O[C@H](CO)[C@@H](O)[C@H](O)[C@H]1O)[C@H](O)Cc1ccc(O)cc1`, for which the Activity result in series [1] is given as “Dose-dependent effect”. `O=c1c(-c2ccc(O)cc2)coc2cc(O[C@@H]3O[C@H](CO)[C@@H](O)[C@H](O)[C@H]3O)ccc12` [DAIDZIN]: the Activity result in series [1] is “Dose-dependent effect”. Moreover, in series [5], the Ratio is listed as more than 20. For `CC(C)=CCc1c(O)ccc(C(=O)/C=C/c2ccc(O)cc2)c1O` [ISOBAVACHALCONE], in series [1], the Activity entry is recorded as “Dose-dependent effect”. For the same compound, the Ratio in series [5] is listed as more than 20.
